According to publication PMC2605181 (Nature chemical biology, 2008):
Entries after “also recorded” stand apart in the source; their conditions may differ.

Columns and labels:
MAGL [1] = target: T1, MAGL (Mus musculus, UniProt O35678); assay: Competitive ABPP; assay type: biochemical; details: for inhibition of MAGL by competitive ABPP: 30 min
T1 sequence (O35678 1-303): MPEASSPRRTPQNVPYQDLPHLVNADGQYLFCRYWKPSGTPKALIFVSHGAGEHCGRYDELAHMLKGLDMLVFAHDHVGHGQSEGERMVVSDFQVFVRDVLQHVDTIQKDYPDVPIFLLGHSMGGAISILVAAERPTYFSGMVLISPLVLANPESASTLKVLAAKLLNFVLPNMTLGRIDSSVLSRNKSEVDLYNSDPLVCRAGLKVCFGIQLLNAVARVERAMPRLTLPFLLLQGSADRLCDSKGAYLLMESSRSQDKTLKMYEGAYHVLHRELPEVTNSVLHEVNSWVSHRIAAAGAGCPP

MAGL [2] = target: T1, MAGL; assay: MAGL activity of brain membranes from treated mice; assay type: in vivo; details: 16 mg kg^-1 i.p., 4 h
ABHD6 = target: T2, ABHD6 (Mus musculus, UniProt Q8R2Y0); assay: Competitive ABPP; assay type: biochemical; details: for inhibition of ABHD6 by competitive ABPP: mouse brain membrane proteome, 30 min, Fig. 1b
T2 sequence (Q8R2Y0 1-336): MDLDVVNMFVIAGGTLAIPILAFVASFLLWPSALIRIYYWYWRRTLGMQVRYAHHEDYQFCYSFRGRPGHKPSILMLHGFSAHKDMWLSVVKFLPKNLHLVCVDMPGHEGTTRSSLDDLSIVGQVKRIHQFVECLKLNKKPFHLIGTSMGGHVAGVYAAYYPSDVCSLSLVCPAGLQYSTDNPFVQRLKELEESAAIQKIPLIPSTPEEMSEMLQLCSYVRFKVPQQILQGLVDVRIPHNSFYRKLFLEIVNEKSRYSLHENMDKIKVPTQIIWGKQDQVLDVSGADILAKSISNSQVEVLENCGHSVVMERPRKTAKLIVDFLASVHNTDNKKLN
Method in brief: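 Mouse brain membrane proteome at 1 mg ml-1 in PBS, preincubated with test compound (1 nM to 10 μM) for 30 min at 37°C, then FP-rhodamine (2 μM final) for 30 min at room temperature. Quenched in SDS loading buffer and boiled 5 min at 90°C. Run on SDS-PAGE with in-gel fluorescence scanning; DMSO-only proteome served as control.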

[3] = Time course of JZL184 in mouse brain; assay type: in vivo; details: C57Bl/6J
[4] = test system: brain levels of 2-AG, arachidonic acid, NAEs, MAGs; assay: Measurement of brain lipids in treated mice; assay type: in vivo, mouse
mice [5] = assay: Rectal temperature; assay type: in vivo, mouse
Method in brief: (§1)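 Measured as part of the cannabinoid tetrad test in mice. Test compound was dissolved in 4:1 v/v PEG300:Tween80 by vortexing, sonication and gentle heating, and given i.p. at 4 μl g-1 body weight; vehicle-only group as control. Rimonabant, where used, was given in 18:1:1 v/v/v saline:ethanol:alkamuls-620.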

[6] = test system: interstitial brain levels of 2-AG and AEA; assay: In vivo microdialysis, nucleus accumbens, neuronal depolarization; parameters: species or system mouse; details: 10 mg kg^-1 i.p.
Method in brief: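 Male C57Bl/6 mice received test compound at t = -60 min. Dialysate was sampled from nucleus accumbens. Depolarization was by perfusion with high potassium/calcium artificial CSF at t = 0-90 min. […] Mean ± SEM; n = 8 treated, 6 vehicle.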

FAAH [7] = target: T3, FAAH (Mus musculus, UniProt O08914); assay: FAAH activity of brain membranes from treated mice; assay type: in vivo
T3 sequence (O08914 1-579): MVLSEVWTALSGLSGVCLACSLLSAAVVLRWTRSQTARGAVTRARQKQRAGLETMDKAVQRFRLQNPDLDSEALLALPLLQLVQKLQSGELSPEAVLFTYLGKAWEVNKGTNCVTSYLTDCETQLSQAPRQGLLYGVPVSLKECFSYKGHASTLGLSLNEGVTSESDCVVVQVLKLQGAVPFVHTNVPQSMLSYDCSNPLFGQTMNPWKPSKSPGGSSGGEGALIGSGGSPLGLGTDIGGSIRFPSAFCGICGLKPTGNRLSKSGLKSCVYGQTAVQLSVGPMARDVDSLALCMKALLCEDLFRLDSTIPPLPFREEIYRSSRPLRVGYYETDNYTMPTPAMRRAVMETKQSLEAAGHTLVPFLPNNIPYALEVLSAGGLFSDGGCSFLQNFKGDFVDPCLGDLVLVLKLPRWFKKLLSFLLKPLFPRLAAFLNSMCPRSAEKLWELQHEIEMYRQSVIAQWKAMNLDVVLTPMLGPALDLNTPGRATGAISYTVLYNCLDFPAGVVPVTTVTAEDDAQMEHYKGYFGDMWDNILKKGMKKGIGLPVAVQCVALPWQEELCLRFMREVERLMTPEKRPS
Method in brief: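 Male C57Bl/6J mice (6-8 weeks, 20-26 g) dosed i.p. in 4:1 v/v PEG300:Tween80, with vehicle-only controls. Killed by decapitation under isoflurane 0.5-24 h later; brain hemisected and flash frozen, one half used for membrane proteomes. FAAH activity measured by gel competitive ABPP, FP-biotin ABPP-MudPIT and LC-MS oleamide hydrolysis. Means ± SEM, n = 3-5 mice per group.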

FAAH [8] = target: T3, FAAH; assay: Competitive ABPP; assay type: biochemical; details: for inhibition of FAAH by competitive ABPP: mouse brain membrane proteome, 30 min, Fig. 1b
Method in brief: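 Mouse brain membrane proteome (1 mg ml-1 in PBS) preincubated with test compound (1 nM to 10 μM) for 30 min at 37°C, then FP-rhodamine (2 μM final) for 30 min at room temperature, quenched, SDS-PAGE, in-gel fluorescence; DMSO control. kobs [I]-1: proteome with 0.01-15 μM for 10-40 min at 37°C, aliquots FP-rhodamine-labelled 2 min every 10 min; FAAH band density fit exponentially for pseudo-first-order constants.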

CB1 receptors = assay: CB1 receptor binding assay, cerebellar membranes; details: JZL184 0.001-10 µM
mice [9] = assay: Formalin test; assay type: in vivo, mouse
Method in brief: (§2)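 Test compound was given in 4:1 v/v PEG300:Tween80 at 4 μl g-1: i.p. for tail immersion and acetic acid stretching; p.o. in PEG300 for formalin phase 1 (40 mg kg-1). Rimonabant was given in 18:1:1 saline:ethanol:alkamuls-620. Vehicle and rimonabant-pretreated groups were compared; mean ± SEM, n = 6-14 mice per group.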

mice [10] = assay: Acetic acid writhing; assay type: in vivo, mouse
Method in brief: as §2

mice [11] = assay: Tail immersion test of acute thermal pain sensation; assay type: in vivo, mouse
Method in brief: as §2

mice [12] = assay: Catalepsy bar test and overt behaviour; assay type: in vivo, mouse
Method in brief: as §1

CB2 receptors = CB2 receptors (Homo sapiens, UniProt P34972); assay: CB2 receptor binding assay, CB2 transfected CHO cell membranes; details: JZL184 0.0005-5 µM
Sequence of CB2 receptors (P34972 whole entry): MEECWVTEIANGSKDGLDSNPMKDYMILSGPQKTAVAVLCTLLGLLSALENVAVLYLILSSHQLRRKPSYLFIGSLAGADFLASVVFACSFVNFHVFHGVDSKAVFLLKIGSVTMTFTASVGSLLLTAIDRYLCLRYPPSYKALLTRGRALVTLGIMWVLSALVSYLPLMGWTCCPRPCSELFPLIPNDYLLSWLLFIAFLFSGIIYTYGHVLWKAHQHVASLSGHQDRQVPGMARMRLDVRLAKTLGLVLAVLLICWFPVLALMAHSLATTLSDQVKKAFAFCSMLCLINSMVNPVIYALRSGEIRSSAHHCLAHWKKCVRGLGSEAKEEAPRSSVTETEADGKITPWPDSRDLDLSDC

brain serine hydrolases = assay: Other brain serine hydrolase activities from treated mice; assay type: in vivo, mouse; details: 16 mg kg^-1, 4 h
Method in brief: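 Male C57Bl/6J mice (6-8 weeks, 20-26 g) given 16 mg kg-1 i.p. in 4:1 v/v PEG300:Tween80 or vehicle alone. At 4 h, killed by decapitation under isoflurane; brain half flash frozen for protein work. Brain membrane proteomes underwent competitive ABPP with the biotinylated FP probe, then MudPIT identification of serine hydrolase activities relative to vehicle. n = 3-5 mice per group.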

mice [13] = assay: Locomotor activity; assay type: in vivo, mouse
Method in brief: as §1

MAGL [14] = details: cited from earlier work
[15] = cited from earlier work
[16] = mouse brain membrane proteome, Fig. 1b
[17] = 16 mg kg^-1 i.p., wild-type / CB1+/+ mice
[18] = brain membrane proteome, FP-rhodamine labeling
[19] = rimonabant 3 mg kg^-1 pre-treatment

COc1ccc(C(O)(c2ccc(OC)cc2)C2CCN(C(=O)Oc3ccc([N+](=O)[O-])cc3)CC2)cc1 [JZL175]
selectivity for MAGL over FAAH and ABHD6 by competitive ABPP (MAGL [1]; [16]): exhibited selectivity for MAGL over both FAAH and ABHD6

O=C(Oc1ccc([N+](=O)[O-])cc1)N1CCC(C(O)(c2ccc3c(c2)OCO3)c2ccc3c(c2)OCO3)CC1 [JZL184]
blockade of brain MAGL activity (competitive ABPP, ABPP-MudPIT) (MAGL [2]): near-complete blockade | residual brain 2-AG hydrolysis activity (MAGL [2]): 15 % of control | concentration at which inhibition of ABHD6 is observed by competitive ABPP (ABHD6; 30 min preincubation): 10 µM | half-life [3]: ~7 h | elevation of brain 2-AG above control levels ([4]; 16 mg kg^-1 i.p., for at least 8 h): 7-9 fold | elevation of brain 2-AG (summary statement) ([4]; administration to mice): 8 fold | elevation of brain 2-AG levels above baseline ([4]; higher doses (up to 40 mg kg^-1 i.p.), 4 h): 8-10 fold | period for which elevated brain 2-AG levels were maintained ([4]; single dose): at least 8 h | hypothermia in CB1^-/- mice (mice [5]; 16 mg kg^-1 i.p., CB1^-/- mice): did not produce significant hypomotility, hypothermia, or analgesia | hypothermia (mice [5]; [17]): significant hypothermia | baseline interstitial levels of 2-AG (before depolarization) ([6]; 1 h prior to depolarization): did not observe changes | interstitial brain levels of 2-AG following neuronal depolarization ([6]; nucleus accumbens): dramatically elevated | interstitial brain levels of AEA ([6]; nucleus accumbens): did not affect; also recorded: no significant alteration | inhibition of brain FAAH by ABPP-MudPIT (FAAH [7]; 16 mg kg^-1, 4 h): partial inhibition | brain FAAH blockade, maximum at any time point (FAAH [7]; 16 mg kg^-1 i.p., 0.5-24 h): ≤ 70% | concentration at which inhibition of FAAH is observed by competitive ABPP (FAAH [8]; 30 min preincubation): 10 µM | kobs [I]^-1 for FAAH (FAAH [8]; [18]): 13 M⁻¹ s⁻¹ | interaction with CB1 receptors (displacement of 3H-rimonabant) (CB1 receptors): did not interact | antinociception in formalin test, phase 1 (mice [9]; 40 mg kg^-1 p.o.): antinociceptive effects | antinociception in formalin test, phase 2 (mice [9]; 40 mg kg^-1 p.o.): antinociceptive effects | analgesic activity in formalin test (mice [9]; text: 16 mg kg^-1, 2 h): significant analgesic activity | antinociception in acetic acid writhing test (mice [10]; 16 mg kg^-1, 2 h): significant analgesic activity; also recorded: antinociceptive effects | antinociception in tail immersion test (mice [11]; 16 mg kg^-1 i.p., 2 h, wild-type / CB1+/+ mice): significant analgesic activity; also recorded: antinociceptive effects | catalepsy in the bar test (mice [12]; 16 mg kg^-1 i.p.): did not, however, induce catalepsy; also recorded: did not develop catalepsy | overt posture and appearance (spontaneous limb splaying) (mice [12]; JZL184-treated mice): appeared generally normal | interaction with CB2 receptors (radioligand displacement) (CB2 receptors): did not interact | blockade of MAGL activity by competitive ABPP (MAGL [1]; as low as 50 nM JZL184, 30 min preincubation): Near-complete blockade | kobs [I]^-1 for MAGL (MAGL [1]; [18]): 4400 M⁻¹ s⁻¹ | effect on other brain serine hydrolases by ABPP-MudPIT (brain serine hydrolases): none of the other ∼40 brain serine hydrolases profiled by ABPP-MudPIT were significantly affected | hypomotility in CB1^-/- mice (mice [13]; 16 mg kg^-1 i.p., CB1^-/- mice): did not produce significant hypomotility, hypothermia, or analgesia | hypomotility (mice [13]; [17]): hypomotility

CCCCC/C=C\C/C=C\C/C=C\C/C=C\CCCCN1C(=O)C=CC1=O [NAM]
selectivity for MAGL over FAAH and other serine hydrolases (MAGL [14]): some selectivity | potentiation of pharmacological effects of 2-AG in vivo [15]: potentiate the pharmacological effects of 2-AG

NC(=O)c1cccc(-c2cccc(OC(=O)NC3CCCCC3)c2)c1 [URB597, reference compound]
brain 2-AG or arachidonic acid levels ([4]; URB597 10 mg kg^-1 i.p.): without altering | brain anandamide and other NAEs ([4]; URB597 10 mg kg^-1 i.p.): significant elevations | brain FAAH activity (FAAH [7]; URB597 10 mg kg^-1 i.p.): completely inhibited

CN(Cc1cccc(-c2ccncc2)c1)C(=O)Oc1ccc([N+](=O)[O-])cc1 [WWL98]
inhibition of ABHD6 by competitive ABPP (ABHD6): inhibited | inhibition of FAAH by competitive ABPP (FAAH [8]): inhibited | inhibition of MAGL by competitive ABPP (MAGL [1]; [16]): inhibited

O=C(Oc1ccc([N+](=O)[O-])cc1)N1CCN(C(c2ccc(F)cc2)c2ccc(F)cc2)CC1 [WWL152]
inhibition of ABHD6 by competitive ABPP (ABHD6): preserve potency | inhibition of FAAH by competitive ABPP (FAAH [8]): greatly reducing activity for FAAH | inhibition of MAGL by competitive ABPP (MAGL [1]; [16]): preserve potency

COc1ccc(C(c2ccc(OC)cc2)N2CCN(C(=O)Oc3ccc([N+](=O)[O-])cc3)CC2)cc1 [WWL162]
inhibition of ABHD6 by competitive ABPP (ABHD6): preserve potency | inhibition of FAAH by competitive ABPP (FAAH [8]): greatly reducing activity for FAAH | inhibition of MAGL by competitive ABPP (MAGL [1]; [16]): preserve potency

Cc1c(C(=O)NN2CCCCC2)nn(-c2ccc(Cl)cc2Cl)c1-c1ccc(Cl)cc1 [rimonabant, reference compound]
blockade of hypothermic effect of JZL184 (mice [5]; [19]): completely blocked | blockade of JZL184 effect in formalin test (mice [9]; [19]): blocked | blockade of JZL184 effect in acetic acid writhing test (mice [10]; [19]): blocked | blockade of JZL184 effect in tail immersion test (mice [11]; [19]): blocked | effect of rimonabant on its own on movement (mice [13]; rimonabant 3 mg kg^-1): significant reductions in movement | blockade of JZL184-induced immobility (mice [13]; [19]): partial blockade
